Columns and labels:
[1] = molecular target: T1, Tyrosyl-DNA phosphodiesterase 1 (Homo sapiens, UniProt Q9NUW8); experiment: Inhibition of recombinant TDP1 (unknown origin) using 5'-(5,6 FAM-aac gtc agg gtc ttc c-BHQ1)-3' as substrate measured at 1 min interval by fluorimetric method
Procedure, shortened: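 Recombinant TDP1 1.3 nM with 50 nM FAM/BHQ1 biosensor in 50 mM Tris-HCl pH 8.0, 50 mM NaCl, 7 mM β-mercaptoethanol, 26 °C. Fluorescence read each minute (Ex485/Em520). Slope over 0–7 min linear phase compared with DMSO control; IC50 from 11-point concentration-response curve.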

[2] = Cytotoxicity against human MCF7 cells over expressing TDP1 assessed as reduction in viable cells after 72 hrs by MTT assay; format: cell-based; conditions: MCF7 cells overexpressing TDP1
Procedure, shortened: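 MCF-7 cells (~2000/well) grown 24 h at 37 °C in IMDM, 5% CO2, then exposed to 0.1–100 μM compound for 72 h. Viable cells by MTT test; CC50 = concentration reducing cell number 50% vs untreated controls; average of three independent experiments.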

[3] = molecular target: T1, Tyrosyl-DNA phosphodiesterase 1; experiment: Inhibition of TDP1 in human MCF7 cells assessed as potentiation of camptothecin-induced cytotoxicity by measuring fold reduction in camptothecin CC50 at 0.5 uM after 72 hrs by MTT assay relative to camptothecin alone; format: cell-based
Procedure, shortened: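 MCF-7 cells (~2000/well), pre-grown 24 h at 37 °C in IMDM, 5% CO2, treated with graded camptothecin plus 0.5 μM enamine for 72 h. Viability by MTT; camptothecin CC50 taken as 50% reduction in cell number vs untreated controls, compared with and without enamine.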

[4] = Cytotoxicity against human A549 cells assessed as reduction in viable cells after 72 hrs by MTT assay; format: cell-based
Procedure, shortened: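 A-549 cells treated with compounds; after 72 h, viable cells measured by MTT colorimetric test. CC50 = concentration reducing cell number by 50% versus untreated controls.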

[5] = molecular target: T1, Tyrosyl-DNA phosphodiesterase 1; experiment: Inhibition of TDP1 in human A549 cells assessed as potentiation of camptothecin-induced cytotoxicity by measuring fold reduction in camptothecin CC50 at 0.5 uM after 72 hrs by MTT assay relative to camptothecin alone; format: cell-based
Procedure, shortened: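 A-549 cells treated with graded camptothecin plus 0.5 μM enamine; viability by MTT after 72 h. Camptothecin CC50 compared with and without enamine.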

[6] = molecular target: T1, Tyrosyl-DNA phosphodiesterase 1; experiment: Inhibition of recombinant TDP1 (unknown origin) assessed as reduction in BHQ1 excision from 3'-end of [32P]-labeled oligonucleotide substrate after 20 mins by polyacrilamide gel electrophoresis

T1 sequence (Q9NUW8 whole entry): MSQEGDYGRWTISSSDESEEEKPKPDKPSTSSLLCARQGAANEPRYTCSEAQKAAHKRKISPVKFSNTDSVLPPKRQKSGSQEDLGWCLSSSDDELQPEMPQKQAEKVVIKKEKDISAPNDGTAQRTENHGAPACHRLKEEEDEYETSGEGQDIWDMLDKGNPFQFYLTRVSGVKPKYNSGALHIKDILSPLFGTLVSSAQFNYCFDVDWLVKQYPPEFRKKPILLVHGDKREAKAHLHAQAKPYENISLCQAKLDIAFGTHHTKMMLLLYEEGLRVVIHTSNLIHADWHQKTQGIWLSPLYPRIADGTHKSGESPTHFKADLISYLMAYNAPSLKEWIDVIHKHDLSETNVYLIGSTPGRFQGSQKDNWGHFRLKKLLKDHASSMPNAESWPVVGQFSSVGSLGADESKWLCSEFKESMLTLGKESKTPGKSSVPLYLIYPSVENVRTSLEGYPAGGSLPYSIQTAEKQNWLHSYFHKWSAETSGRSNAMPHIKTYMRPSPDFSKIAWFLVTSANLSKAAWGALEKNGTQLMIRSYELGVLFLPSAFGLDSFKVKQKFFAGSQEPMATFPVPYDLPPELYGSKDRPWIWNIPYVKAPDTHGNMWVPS

Row | IC50 [1] [µM] | IC50 [6] [µM] | SMILES | CC50 at 72 h [2] [µM] | fold change (FC) [3] | CC50 at 72 h [4] [µM] | fold change (FC) [5]
1 | 1.92 | – | CC(=O)c1c(O)c(C)c(O)c2c1OC1=CC(=O)/C(=C(/C)Nc3ccccc3)C(=O)[C@]12C | 39 | 1 | – | –
2 | 1.53 | – | CC(=O)c1c(O)c(C)c(O)c2c1OC1=CC(=O)/C(=C(/C)Nc3ccccc3)C(=O)[C@@]12C | > 50 | 1.2 | – | –
3 | 0.94 | – | CC(=O)c1c(O)c(C)c(O)c2c1OC1=CC(=O)/C(=C(/C)Nc3ccc(F)cc3)C(=O)[C@]12C | > 50 | 1.6 | – | –
4 | 0.75 | – | CC(=O)c1c(O)c(C)c(O)c2c1OC1=CC(=O)/C(=C(/C)Nc3cccc(Br)c3)C(=O)C12C (stereo not given) | 18.1 | 12.5 | > 100 | 1.2
5 | 0.26 | 4.6 | CC(=O)c1c(O)c(C)c(O)c2c1OC1=CC(=O)/C(=C(/C)Nc3ccc(Br)cc3)C(=O)[C@@]12C | 39.3 | 1.5 | – | –
6 | 0.16 | – | CC(=O)c1c(O)c(C)c(O)c2c1OC1=CC(=O)/C(=C(/C)NCCCc3cc(C(C)(C)C)c(O)c(C(C)(C)C)c3)C(=O)C12C (stereo not given) | > 50 | 10.5 | > 100 | 3.5
7 | > 100 | – | CC(=O)c1c(O)c(C)c(O)c2c1OC1=CC(=O)/C(=C(/C)NCCCN3CCOCC3)C(=O)C12C (stereo not given) | 24 | – | – | –
8 | 1.39 | – | CC(=O)c1c(O)c(C)c(O)c2c1OC1=CC(=O)/C(=C(/C)Nc3cccc(F)c3)C(=O)C12C (stereo not given) | 35 | 12.8 | > 100 | 1.6
9 | 1.54 | – | CC(=O)c1c(O)c(C)c(O)c2c1OC1=CC(=O)/C(=C(/C)Nc3ccc(F)cc3)C(=O)[C@@]12C | 22.2 | 2.1 | – | –
10 | 1.62 | – | CC(=O)c1c(O)c(C)c(O)c2c1OC1=CC(=O)/C(=C(/C)Nc3ccc(Cl)cc3)C(=O)[C@]12C | 16 | 0.35 | – | –
11 | 0.79 | – | CC(=O)c1c(O)c(C)c(O)c2c1OC1=CC(=O)/C(=C(/C)NCCc3ccc(O)cc3)C(=O)[C@@]12C | 21.5 | 12.8 | 70 | 1.3
12 | 0.57 | – | CC(=O)c1c(O)c(C)c(O)c2c1OC1=CC(=O)/C(=C(/C)Nc3ccc(Br)cc3)C(=O)[C@]12C | 10.6 | 0.92 | – | –
13 | 0.19 | – | CC(=O)c1c(O)c(C)c(O)c2c1OC1=CC(=O)/C(=C(/C)NCCc3cc(C(C)(C)C)c(O)c(C(C)(C)C)c3)C(=O)C12C (stereo not given) | > 50 | 1.7 | – | –
14 | > 100 | – | CC(=O)c1c(O)c(C)c(O)c2c1OC1=CC(=O)/C(=C(/C)NCCN(C)C)C(=O)C12C (stereo not given) | 33 | – | – | –
15 | 1.81 | – | CC(=O)c1c(O)c(C)c(O)c2c1OC1=CC(=O)/C(=C(/C)Nc3ccc(Cl)cc3)C(=O)[C@@]12C | > 50 | 0.51 | – | –

Row | SMILES | IC50 [1] [µM] | IC50 [6] [µM] | CC50 at 72 h [2] [µM] | fold change (FC) [3] | CC50 at 72 h [4] [µM] | fold change (FC) [5]
16 | CC(=O)C1=C(O)C=C2Oc3c(C(C)=O)c(O)c(C)c(O)c3[C@@]2(C)C1=O [(+)-USNIC ACID] | > 100 | – | 52.3 | – | – | –
17 | CC(=O)C1=C(O)C=C2Oc3c(C(C)=O)c(O)c(C)c(O)c3[C@]2(C)C1=O [(-)-USNIC ACID] | > 100 | – | – | – | – | –

From ChEMBL document CHEMBL3997772, “Tyrosyl-DNA Phosphodiesterase 1 Inhibitors: Usnic Acid Enamines Enhance the Cytotoxic Effect of Camptothecin” (J Nat Prod, 2016)
